Assay results published in ChEMBL document CHEMBL2062460, “Disubstituted thiourea derivatives and their activity on CNS: synthesis and biological evaluation” (Eur J Med Chem, 2012).
Calls of active or inactive are those of the source. The rule behind the calls is not given here.

What was measured:
Mus musculus [1] = experiment: Toxicity in Albino Swiss mouse assessed as locomotor activity administered at doses equivalent to 0.1 ED50, ip measured after 1 hr for 30 mins; assay type: organism-based; conditions: in vivo
In short: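 Spontaneous locomotor activity of single male Albino Swiss mice in photoresistor actometers (two light beams), beam crossings recorded for 30 min, starting 60 min after i.p. compound in 0.5% methylcellulose.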

Mus musculus [2] = experiment: Toxicity in Albino Swiss mouse assessed as effect on amphetamine-induced hyperactivity administered at doses equivalent to 0.1 ED50, ip; assay type: organism-based; conditions: in vivo
In short: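 Compound i.p. in 0.5% methylcellulose 60 min before test; amphetamine 5 mg/kg s.c. 30 min before test; single mice in photoresistor actometers, light-beam crossings counted for 30 min.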

Mus musculus [3] = experiment: Antinociceptive activity in Albino Swiss mouse administered at doses equivalent to 0.025 to 0.1 ED50, ip; assay type: functional, organism-based
Mus musculus [4] = experiment: Antinociceptive activity in Albino Swiss mouse administered at doses equivalent to 0.025 to 0.1 ED50, ip in presence of naloxone; assay type: functional, organism-based
In short: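 Acetic acid (0.6%, i.p.) writhing test in male Albino Swiss mice, compound i.p. in 0.5% methylcellulose 60 min prior, with naloxone 5 mg/kg s.c.; writhes counted 10 min from 5 min post-acid; mean ± S.E.M., 8–10 mice per group.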

Mus musculus [5] = experiment: Toxicity in Albino Swiss mouse assessed as motor coordination administered at doses equivalent to 0.1 ED50, ip by chimney test; assay type: organism-based; conditions: in vivo
Mus musculus [6] = experiment: Toxicity in Albino Swiss mouse assessed as motor coordination administered at doses equivalent to 0.1 ED50, ip by rota rod test; assay type: organism-based; conditions: in vivo
Mus musculus [7] = experiment: Anticonvulsant activity in Albino Swiss mouse assessed as protection against pentylenetetrazole-induced severity of clonic or tonic seizures administered at doses equivalent to 0.1 ED50, ip; assay type: functional, organism-based
Mus musculus [8] = experiment: Anticonvulsant activity in Albino Swiss mouse assessed as protection against pentylenetetrazole-induced mortality administered at doses equivalent to 0.1 ED50, ip; assay type: functional, organism-based
Mus musculus [9] = experiment: Reduction of 5-hydroxytryptophan-induced head twitch in Albino Swiss mouse administered at doses equivalent to 0.1 ED50, ip; assay type: functional, organism-based
Mus musculus [10] = experiment: Reduction of body temperature in normothermic Albino Swiss mouse administered at doses equivalent to 0.1 ED50, ip measured in rectum by thermistor thermometer analysis; assay type: ADME, organism-based; conditions: in vivo
[11] = system: Staphylococcus epidermidis; experiment: Antibacterial activity against methicillin-resistant Staphylococcus epidermidis clinical isolate 311/08 after 18 hrs by twofold serial agar dilution technique; assay type: functional; conditions: clinical isolate 311/08, 18 h
In short: (§1)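 Clinical isolates came from patients in Warsaw Medical University Hospitals and were classed as methicillin-susceptible or -resistant. MIC was determined by twofold serial agar dilution on Mueller–Hinton II agar (CLSI), 3.125–400 µg/mL in agar, with compounds in methanol or DMSO. Inoculum was 10^4 CFU/mL and plates were read after 18 h at 35 °C.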

[12] = system: Staphylococcus epidermidis; experiment: Antibacterial activity against methicillin-resistant Staphylococcus epidermidis clinical isolate 315/08 after 18 hrs by twofold serial agar dilution technique; assay type: functional; conditions: clinical isolate 315/08, 18 h; in short: as §1
[13] = system: Staphylococcus epidermidis; experiment: Antibacterial activity against methicillin-resistant Staphylococcus epidermidis clinical isolate 316/08 after 18 hrs by twofold serial agar dilution technique; assay type: functional; conditions: clinical isolate 316/08, 18 h; in short: as §1
[14] = system: Staphylococcus epidermidis; experiment: Antibacterial activity against methicillin-resistant Staphylococcus epidermidis clinical isolate 317/08 after 18 hrs by twofold serial agar dilution technique; assay type: functional; conditions: clinical isolate 317/08, 18 h; in short: as §1
[15] = system: Staphylococcus epidermidis; experiment: Antibacterial activity against methicillin-resistant Staphylococcus epidermidis clinical isolate 318/08 after 18 hrs by twofold serial agar dilution technique; assay type: functional; conditions: clinical isolate 318/08, 18 h; in short: as §1
[16] = system: Staphylococcus epidermidis; experiment: Antibacterial activity against methicillin-resistant Staphylococcus epidermidis clinical isolate 340/09 after 18 hrs by twofold serial agar dilution technique; assay type: functional; conditions: clinical isolate 340/09, 18 h; in short: as §1
[17] = system: Staphylococcus epidermidis; experiment: Antibacterial activity against methicillin-resistant Staphylococcus epidermidis clinical isolate 341/09 after 18 hrs by twofold serial agar dilution technique; assay type: functional; conditions: clinical isolate 341/09, 18 h; in short: as §1
[18] = system: Staphylococcus epidermidis; experiment: Antibacterial activity against methicillin-resistant Staphylococcus epidermidis clinical isolate 342/09 after 18 hrs by twofold serial agar dilution technique; assay type: functional; conditions: clinical isolate 342/09, 18 h; in short: as §1
[19] = system: Staphylococcus epidermidis; experiment: Antibacterial activity against methicillin-resistant Staphylococcus epidermidis clinical isolate 343/09 after 18 hrs by twofold serial agar dilution technique; assay type: functional; conditions: clinical isolate 343/09, 18 h; in short: as §1
[20] = system: Staphylococcus epidermidis; experiment: Antibacterial activity against methicillin-resistant Staphylococcus epidermidis clinical isolate 377/09 after 18 hrs by twofold serial agar dilution technique; assay type: functional; conditions: clinical isolate 377/09, 18 h; in short: as §1
[21] = Cytotoxicity against human MT4 cells after 96 hrs by MTT assay; assay type: cell-based
[22] = system: Human immunodeficiency virus 1; experiment: Antiviral activity against HIV1 infected in human MT4 cells assessed as virus-induced cytopathogenicity after 4 days by MTT assay; assay type: functional, organism-based; conditions: Human immunodeficiency virus 1, MT4, 96 h
CCRF-CEM = experiment: Cytotoxicity against human CCRF-CEM cells after 96 hrs by MTT assay; assay type: functional
In short: (§2)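 Haematological tumour lines were seeded at 1 × 10^5 cells/ml in RPMI-1640 with 10% FCS plus penicillin/streptomycin. Serial dilutions from a 100 mM DMSO stock were added. After 96 h at 37 °C in 5% CO2, viability was read by MTT. The 50% proliferation-inhibiting concentration (µM) was obtained by linear regression against untreated controls, which completed at least three rounds of multiplication. Values are means of three determinations.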

WIL2-NS = experiment: Cytotoxicity against human WIL2-NS cells after 96 hrs by MTT assay; assay type: functional; in short: as §2
CCRF-SB = experiment: Cytotoxicity against human CCRF-SB cells after 96 hrs by MTT assay; assay type: functional; in short: as §2
SK-MEL-28 = experiment: Cytotoxicity against human SK-MEL-28 cells after 96 hrs by MTT assay; assay type: functional; conditions: SK-MEL-28, 96 h
In short: (§3)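 Solid tumour lines were seeded at 1 × 10^5 cells/ml in line-specific media with 10% FCS and antibiotics. Serial dilutions from a 100 mM DMSO stock were added. After 96 h at 37 °C in 5% CO2, viability was read by MTT. The 50% growth-inhibiting concentration (µM) was obtained by linear regression versus untreated controls. Values are means of three independent determinations.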

MCF7 = experiment: Cytotoxicity against human MCF7 cells after 96 hrs by MTT assay; assay type: functional; conditions: MCF7, 96 h; in short: as §3
SK-MES-1 = experiment: Cytotoxicity against human SKMES1 cells after 96 hrs by MTT assay; assay type: functional; conditions: SK-MES-1, 96 h; in short: as §3
HepG2 = experiment: Cytotoxicity against human HepG2 cells after 96 hrs by MTT assay; assay type: functional; conditions: HepG2, 96 h; in short: as §3
DU-145 = experiment: Cytotoxicity against human DU145 cells after 96 hrs by MTT assay; assay type: functional; conditions: DU-145, 96 h; in short: as §3
[23] = Cytotoxicity against human MRC5 cells after 96 hrs by MTT assay; assay type: cell-based
In short: (§4)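 Normal fibroblasts seeded at 1 × 10^5 cells/ml in specific media with 10% FCS and antibiotics; serial compound dilutions (100 mM DMSO stock); 96 h at 37 °C, 5% CO2; MTT read-out; 50% proliferation-reduction concentration by linear regression vs untreated controls; mean of three determinations.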

[24] = Cytotoxicity against human CRL7065 cells after 96 hrs by MTT assay; assay type: cell-based, CRL-7065; in short: as §4

Nc1ncnn1/C(S)=N/Cc1ccccc1
Activity (Mus musculus [1]): Non-toxic | Activity (Mus musculus [2]): Non-toxic | Activity (Mus musculus [3]): Active | Activity (Mus musculus [4]): inactive | Activity (Mus musculus [5]): Non-toxic | Activity (Mus musculus [6]): Non-toxic | Activity (Mus musculus [7]): inactive | Activity (Mus musculus [8]): inactive | Activity (Mus musculus [9]): Active | Activity (Mus musculus [10]): Toxic | MIC [11]: > 400 µg/mL | MIC [12]: > 400 µg/mL | MIC [13]: > 400 µg/mL | MIC [14]: > 400 µg/mL | MIC [15]: > 400 µg/mL | MIC [16]: > 400 µg/mL | MIC [17]: > 400 µg/mL | MIC [18]: > 400 µg/mL | MIC [19]: > 400 µg/mL | MIC [20]: > 400 µg/mL | CC50 at 96 h [21]: 7.4 µM | EC50 [22]: > 7.4 µM | CC50 (CCRF-CEM): 39 µM | CC50 (WIL2-NS): 52 µM | CC50 (CCRF-SB): 42 µM | CC50 (SK-MEL-28): 72 µM | CC50 (MCF7): 49 µM | CC50 (SK-MES-1): 85 µM | CC50 (HepG2): 78 µM | CC50 (DU-145): 11 µM | CC50 at 96 h [23]: 43 µM | CC50 at 96 h [24]: 47 µM
